Results: ChEMBL document CHEMBL3232836, “Discovery of 4-anilino α-carbolines as novel Brk inhibitors” (Bioorg Med Chem Lett, 2014)
pIC50: −log10 of the molar value.

How the values were obtained:
[1] = Antiproliferative activity against human Hs 578T cells by sulfur rhodamine assay; assay type: functional
MCF7 = experiment: Antiproliferative activity against human MCF7 cells by sulfur rhodamine assay; assay type: functional
[2] = Antiproliferative activity against human BT549 cells by sulfur rhodamine assay; assay type: functional; conditions: BT-549
[3] = biological target: Protein-tyrosine kinase 6 (Homo sapiens, UniProt Q13882); experiment: Inhibition of Brk (unknown origin) using [gamma-33P]-ATP after 60 mins by scintillation counting; conditions: for pIC50: read-out: IC50
Protein-tyrosine kinase 6, sequence (Q13882 whole entry): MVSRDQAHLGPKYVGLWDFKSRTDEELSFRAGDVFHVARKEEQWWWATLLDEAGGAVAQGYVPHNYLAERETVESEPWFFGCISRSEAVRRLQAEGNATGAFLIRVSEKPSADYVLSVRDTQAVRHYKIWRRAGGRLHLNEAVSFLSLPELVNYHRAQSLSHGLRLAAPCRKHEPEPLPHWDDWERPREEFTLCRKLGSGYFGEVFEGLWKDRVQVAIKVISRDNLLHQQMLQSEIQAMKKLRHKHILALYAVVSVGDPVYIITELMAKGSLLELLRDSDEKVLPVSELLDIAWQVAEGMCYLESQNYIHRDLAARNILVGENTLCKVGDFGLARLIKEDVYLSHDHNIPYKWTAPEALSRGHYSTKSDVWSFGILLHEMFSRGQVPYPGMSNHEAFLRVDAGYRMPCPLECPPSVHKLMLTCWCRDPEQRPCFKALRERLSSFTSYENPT

[4] = biological target: Glycogen synthase kinase-3 beta (Homo sapiens, UniProt P49841); experiment: Inhibition of human GSK3beta
[5] = biological target: Tyrosine-protein kinase JAK3 (Homo sapiens, UniProt P52333); experiment: Inhibition of human JAK3
How it was run: (§1)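 Radiometric kinase assay in FlashPlates. Test compound was added from a 10% DMSO solution and ATP from an aqueous solution. The reaction was stopped with 2% (v/v) phosphoric acid, and plates were aspirated and washed with water or 0.9% NaCl. ³³Pi incorporation was read on a microplate scintillation counter.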

[6] = biological target: Serine/threonine-protein kinase PAK 2 (Homo sapiens, UniProt Q13177); experiment: Inhibition of human PAK2; how it was run: as §1
Serine/threonine-protein kinase PAK 2, sequence (Q13177 whole entry): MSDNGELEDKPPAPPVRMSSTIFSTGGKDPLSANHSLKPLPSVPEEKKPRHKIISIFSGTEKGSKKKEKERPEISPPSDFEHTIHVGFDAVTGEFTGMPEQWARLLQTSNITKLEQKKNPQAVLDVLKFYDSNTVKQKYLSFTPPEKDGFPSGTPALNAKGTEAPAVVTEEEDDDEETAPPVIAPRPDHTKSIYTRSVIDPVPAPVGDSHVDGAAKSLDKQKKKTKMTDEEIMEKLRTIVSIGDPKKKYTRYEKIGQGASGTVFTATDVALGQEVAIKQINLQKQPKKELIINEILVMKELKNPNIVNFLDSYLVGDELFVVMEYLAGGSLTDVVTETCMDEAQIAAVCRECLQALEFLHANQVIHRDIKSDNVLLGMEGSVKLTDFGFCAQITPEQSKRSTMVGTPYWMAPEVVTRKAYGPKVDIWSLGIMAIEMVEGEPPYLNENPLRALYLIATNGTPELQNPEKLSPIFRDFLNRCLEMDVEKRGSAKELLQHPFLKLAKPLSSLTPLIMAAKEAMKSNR

[7] = biological target: MAP kinase-activated protein kinase 5 (Homo sapiens, UniProt Q8IW41); experiment: Inhibition of human MAPKAPK5
MAP kinase-activated protein kinase 5, sequence (Q8IW41 whole entry): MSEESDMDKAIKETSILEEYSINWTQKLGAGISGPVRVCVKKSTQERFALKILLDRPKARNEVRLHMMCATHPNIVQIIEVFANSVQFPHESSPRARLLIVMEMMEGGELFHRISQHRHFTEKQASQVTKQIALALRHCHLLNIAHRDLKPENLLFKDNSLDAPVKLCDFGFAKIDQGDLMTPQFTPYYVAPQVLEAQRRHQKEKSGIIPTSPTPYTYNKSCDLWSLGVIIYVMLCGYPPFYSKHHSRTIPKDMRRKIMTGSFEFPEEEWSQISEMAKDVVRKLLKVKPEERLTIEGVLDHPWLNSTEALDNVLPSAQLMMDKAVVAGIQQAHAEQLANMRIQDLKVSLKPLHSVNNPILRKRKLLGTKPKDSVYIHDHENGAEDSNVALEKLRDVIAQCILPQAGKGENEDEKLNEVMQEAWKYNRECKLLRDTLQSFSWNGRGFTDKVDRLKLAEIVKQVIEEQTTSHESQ

Myotonin-protein kinase = Myotonin-protein kinase (Homo sapiens, UniProt Q09013); experiment: Inhibition of human DMPK
Myotonin-protein kinase, sequence (Q09013 whole entry): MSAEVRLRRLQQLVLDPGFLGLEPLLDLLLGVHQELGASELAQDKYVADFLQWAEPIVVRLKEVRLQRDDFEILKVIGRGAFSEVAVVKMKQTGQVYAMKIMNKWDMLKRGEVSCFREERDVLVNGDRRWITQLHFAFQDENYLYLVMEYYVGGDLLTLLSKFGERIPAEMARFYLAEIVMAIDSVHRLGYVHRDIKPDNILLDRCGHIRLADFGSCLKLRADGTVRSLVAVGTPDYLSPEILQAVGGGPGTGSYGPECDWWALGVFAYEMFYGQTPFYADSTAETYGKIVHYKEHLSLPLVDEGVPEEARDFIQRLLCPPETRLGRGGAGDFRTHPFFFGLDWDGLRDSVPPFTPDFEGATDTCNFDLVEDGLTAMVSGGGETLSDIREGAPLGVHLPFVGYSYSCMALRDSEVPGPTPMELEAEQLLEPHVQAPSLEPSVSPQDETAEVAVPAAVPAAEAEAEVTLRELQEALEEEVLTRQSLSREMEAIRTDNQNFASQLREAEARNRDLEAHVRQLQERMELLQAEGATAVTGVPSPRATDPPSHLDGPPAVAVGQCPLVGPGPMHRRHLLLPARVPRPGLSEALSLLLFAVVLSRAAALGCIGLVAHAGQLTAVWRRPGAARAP

[8] = biological target: Homeodomain-interacting protein kinase 1 (Homo sapiens, UniProt Q86Z02); experiment: Inhibition of human HIPK1
[9] = biological target: Mitogen-activated protein kinase 3 (Homo sapiens, UniProt P27361); experiment: Inhibition of human ERK1; how it was run: as §1
[10] = biological target: RAC-gamma serine/threonine-protein kinase (Homo sapiens, UniProt Q9Y243); experiment: Inhibition of human AKT3; how it was run: as §1
RAC-gamma serine/threonine-protein kinase, sequence (Q9Y243 whole entry): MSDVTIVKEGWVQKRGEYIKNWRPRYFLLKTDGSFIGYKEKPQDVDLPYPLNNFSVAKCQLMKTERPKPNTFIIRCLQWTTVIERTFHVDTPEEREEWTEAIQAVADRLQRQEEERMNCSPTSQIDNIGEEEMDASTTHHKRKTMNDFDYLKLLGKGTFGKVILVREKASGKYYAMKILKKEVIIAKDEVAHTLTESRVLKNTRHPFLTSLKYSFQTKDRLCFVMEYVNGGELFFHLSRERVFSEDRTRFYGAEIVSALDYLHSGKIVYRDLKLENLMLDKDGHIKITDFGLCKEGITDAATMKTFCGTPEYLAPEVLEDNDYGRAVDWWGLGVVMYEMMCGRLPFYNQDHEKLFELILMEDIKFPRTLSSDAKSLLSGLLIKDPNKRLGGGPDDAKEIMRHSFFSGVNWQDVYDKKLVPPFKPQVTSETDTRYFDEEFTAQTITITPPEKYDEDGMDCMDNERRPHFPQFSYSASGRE

[11] = biological target: Serine/threonine-protein kinase 24 (Homo sapiens, UniProt Q9Y6E0); experiment: Inhibition of human MST3; how it was run: as §1
[12] = biological target: RAC-alpha serine/threonine-protein kinase (Homo sapiens, UniProt P31749); experiment: Inhibition of human AKT1
[13] = biological target: Serine/threonine-protein kinase pim-2 (Homo sapiens, UniProt Q9P1W9); experiment: Inhibition of human PIM2
[14] = biological target: Serine/threonine-protein kinase MARK1 (Homo sapiens, UniProt Q9P0L2); experiment: Inhibition of human MARK1
[15] = biological target: Serine/threonine-protein kinase PAK 1 (Homo sapiens, UniProt Q13153); experiment: Inhibition of human PAK1
[16] = biological target: Mitogen-activated protein kinase 1 (Homo sapiens, UniProt P28482); experiment: Inhibition of human ERK2
[17] = biological target: Serine/threonine-protein kinase PAK 3 (Homo sapiens, UniProt O75914); experiment: Inhibition of human PAK3
[18] = biological target: Calcium/calmodulin-dependent protein kinase type IV (Homo sapiens, UniProt Q16566); experiment: Inhibition of human CAMK4
[19] = biological target: Proto-oncogene tyrosine-protein kinase Src (Homo sapiens, UniProt P12931); experiment: Inhibition of human Src
[20] = biological target: RAC-beta serine/threonine-protein kinase (Homo sapiens, UniProt P31751); experiment: Inhibition of human AKT2
RAC-beta serine/threonine-protein kinase, sequence (P31751 whole entry): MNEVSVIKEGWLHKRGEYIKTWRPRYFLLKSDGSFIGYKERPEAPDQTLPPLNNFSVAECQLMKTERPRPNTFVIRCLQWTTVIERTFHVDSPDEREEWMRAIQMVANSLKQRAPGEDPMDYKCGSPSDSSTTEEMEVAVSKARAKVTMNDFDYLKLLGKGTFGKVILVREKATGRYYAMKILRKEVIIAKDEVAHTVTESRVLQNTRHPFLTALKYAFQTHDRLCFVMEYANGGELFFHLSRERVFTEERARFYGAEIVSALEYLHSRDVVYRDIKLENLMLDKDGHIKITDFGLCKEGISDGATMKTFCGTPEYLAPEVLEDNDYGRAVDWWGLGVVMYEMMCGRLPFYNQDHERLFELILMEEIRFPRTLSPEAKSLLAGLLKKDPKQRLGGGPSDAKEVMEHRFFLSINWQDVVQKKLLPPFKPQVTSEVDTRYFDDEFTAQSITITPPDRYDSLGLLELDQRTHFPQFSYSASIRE

[21] = Inhibition of human MARK5
[22] = biological target: Serine/threonine-protein kinase 26 (Homo sapiens, UniProt Q9P289); experiment: Inhibition of human MST4
[23] = biological target: MAP kinase-activated protein kinase 3 (Homo sapiens, UniProt Q16644); experiment: Inhibition of human MAPKAPK3
[24] = biological target: Serine/threonine-protein kinase VRK1 (Homo sapiens, UniProt Q99986); experiment: Inhibition of human VRK1
[25] = biological target: Homeodomain-interacting protein kinase 2 (Homo sapiens, UniProt Q9H2X6); experiment: Inhibition of human HIPK2
[26] = biological target: Mitogen-activated protein kinase 8 (Homo sapiens, UniProt P45983); experiment: Inhibition of human JNK1
[27] = biological target: Serine/threonine-protein kinase Nek2 (Homo sapiens, UniProt P51955); experiment: Inhibition of human NEK2
[28] = biological target: Serine/threonine-protein kinase Nek1 (Homo sapiens, UniProt Q96PY6); experiment: Inhibition of human NEK1
Serine/threonine-protein kinase Nek1, sequence (Q96PY6 whole entry): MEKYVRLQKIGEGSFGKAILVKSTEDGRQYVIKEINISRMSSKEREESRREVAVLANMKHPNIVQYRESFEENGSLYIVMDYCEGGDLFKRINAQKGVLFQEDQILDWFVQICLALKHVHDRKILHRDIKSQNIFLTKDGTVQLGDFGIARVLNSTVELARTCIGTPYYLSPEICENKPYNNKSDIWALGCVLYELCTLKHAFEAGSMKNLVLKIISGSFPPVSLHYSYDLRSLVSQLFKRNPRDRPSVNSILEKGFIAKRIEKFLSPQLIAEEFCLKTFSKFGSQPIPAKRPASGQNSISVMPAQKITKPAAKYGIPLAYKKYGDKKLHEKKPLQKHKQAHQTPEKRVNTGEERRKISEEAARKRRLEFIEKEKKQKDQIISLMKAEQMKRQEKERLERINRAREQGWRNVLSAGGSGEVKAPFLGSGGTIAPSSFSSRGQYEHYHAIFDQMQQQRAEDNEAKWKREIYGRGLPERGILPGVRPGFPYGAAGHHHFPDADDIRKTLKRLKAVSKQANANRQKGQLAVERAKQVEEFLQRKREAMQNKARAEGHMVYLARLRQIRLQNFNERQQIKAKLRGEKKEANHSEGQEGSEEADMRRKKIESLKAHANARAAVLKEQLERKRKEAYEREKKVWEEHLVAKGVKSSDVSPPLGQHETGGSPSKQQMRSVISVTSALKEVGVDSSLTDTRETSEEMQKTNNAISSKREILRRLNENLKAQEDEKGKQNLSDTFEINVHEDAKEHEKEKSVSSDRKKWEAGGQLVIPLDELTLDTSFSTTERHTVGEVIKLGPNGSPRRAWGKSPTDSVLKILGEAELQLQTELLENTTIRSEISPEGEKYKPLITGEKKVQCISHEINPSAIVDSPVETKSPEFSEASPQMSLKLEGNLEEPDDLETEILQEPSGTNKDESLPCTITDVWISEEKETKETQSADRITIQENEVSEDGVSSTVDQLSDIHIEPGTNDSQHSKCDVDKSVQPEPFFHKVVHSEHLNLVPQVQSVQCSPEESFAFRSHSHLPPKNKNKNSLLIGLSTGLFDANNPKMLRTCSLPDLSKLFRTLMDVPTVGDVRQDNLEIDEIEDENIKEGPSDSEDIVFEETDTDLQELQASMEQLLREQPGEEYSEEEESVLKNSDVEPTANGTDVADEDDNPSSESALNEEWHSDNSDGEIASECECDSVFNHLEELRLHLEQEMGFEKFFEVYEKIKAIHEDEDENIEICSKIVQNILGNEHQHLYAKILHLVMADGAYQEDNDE

[29] = biological target: MAP/microtubule affinity-regulating kinase 3 (Homo sapiens, UniProt P27448); experiment: Inhibition of human MARK3; how it was run: as §1
MAP/microtubule affinity-regulating kinase 3, sequence (P27448 whole entry): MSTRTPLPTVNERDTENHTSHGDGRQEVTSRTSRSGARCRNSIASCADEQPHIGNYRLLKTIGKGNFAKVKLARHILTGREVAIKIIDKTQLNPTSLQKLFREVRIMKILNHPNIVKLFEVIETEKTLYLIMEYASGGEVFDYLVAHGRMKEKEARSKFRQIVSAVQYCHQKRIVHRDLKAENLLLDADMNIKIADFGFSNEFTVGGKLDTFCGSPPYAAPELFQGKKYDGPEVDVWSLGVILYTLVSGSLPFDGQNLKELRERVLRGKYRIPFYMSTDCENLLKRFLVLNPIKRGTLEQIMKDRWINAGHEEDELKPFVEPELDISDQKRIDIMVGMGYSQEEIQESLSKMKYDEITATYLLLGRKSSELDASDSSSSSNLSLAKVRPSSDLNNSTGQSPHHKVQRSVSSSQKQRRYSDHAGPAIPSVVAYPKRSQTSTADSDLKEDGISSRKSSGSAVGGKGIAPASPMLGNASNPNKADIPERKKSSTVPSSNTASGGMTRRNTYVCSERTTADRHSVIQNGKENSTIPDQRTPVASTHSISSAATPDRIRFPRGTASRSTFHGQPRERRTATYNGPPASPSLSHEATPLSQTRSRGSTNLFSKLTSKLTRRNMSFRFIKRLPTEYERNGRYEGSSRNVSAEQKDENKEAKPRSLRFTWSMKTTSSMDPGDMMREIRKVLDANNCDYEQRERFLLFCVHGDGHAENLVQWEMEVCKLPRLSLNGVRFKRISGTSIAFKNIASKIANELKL

[30] = biological target: Homeodomain-interacting protein kinase 3 (Homo sapiens, UniProt Q9H422); experiment: Inhibition of human HIPK3
[31] = biological target: Mitogen-activated protein kinase 10 (Homo sapiens, UniProt P53779); experiment: Inhibition of human JNK3

SMILES: Fc1ccc(Nc2ccnc3[nH]c4ccccc4c23)cc1Cl
- GI50 [1]: 10.2 µM
- GI50 (MCF7): 8.12 µM
- GI50 [2]: > 100 µM
- pIC50 [3]: 7.16

SMILES: COc1ccc(Nc2ccnc3[nH]c4ccccc4c23)cc1
- pIC50 [3]: 6.72

SMILES: Oc1cccc(Nc2ccnc3[nH]c4ccccc4c23)c1
- pIC50 [4]: < 5.00
- GI50 [1]: 1.02 µM
- pIC50 [5]: < 5.00
- pIC50 [6]: < 5.00
- pIC50 [7]: < 5.00
- pIC50 (Myotonin-protein kinase): < 5.00
- pIC50 [8]: < 5.00
- pIC50 [9]: < 5.00
- pIC50 [10]: < 5.00
- pIC50 [11]: < 5.00
- pIC50 [12]: < 5.00
- pIC50 [13]: < 5.00
- pIC50 [14]: < 5.00
- pIC50 [15]: < 5.00
- GI50 (MCF7): 0.99 µM
- pIC50 [16]: < 5.00
- pIC50 [17]: < 5.00
- pIC50 [18]: < 5.00
- pIC50 [19]: 5.52
- pIC50 [20]: < 5.00
- GI50 [2]: 1.58 µM
- pIC50 [21]: < 5.00
- pIC50 [22]: < 5.00
- pIC50 [23]: < 5.00
- pIC50 [24]: < 5.00
- pIC50 [25]: < 5.00
- pIC50 [26]: < 5.00
- pIC50 [27]: < 5.00
- pIC50 [28]: < 5.00
- pIC50 [29]: < 5.00
- pIC50 [30]: < 5.00
- pIC50 [31]: < 5.00
- pIC50 [3]: 8.50

SMILES: Clc1cc(Cl)cc(Nc2ccnc3[nH]c4ccccc4c23)c1
- pIC50 [3]: 7.27

SMILES: CSc1cccc(Nc2ccnc3[nH]c4ccccc4c23)c1
- IC50 [3]: Not Active

SMILES: O=[N+]([O-])c1cccc(Nc2ccnc3[nH]c4ccccc4c23)c1
- pIC50 [3]: 8.25

SMILES: CCOc1cccc(Nc2ccnc3[nH]c4ccccc4c23)c1
- pIC50 [3]: 6.81

SMILES: Cc1ccc(Nc2ccnc3[nH]c4ccccc4c23)cc1Cl
- pIC50 [3]: 7.12

SMILES: Clc1ccc(Nc2ccnc3[nH]c4ccccc4c23)cc1
- IC50 [3]: Not Active

SMILES: Cc1ccccc1Nc1ccnc2[nH]c3ccccc3c12
- IC50 [3]: Not Active

SMILES: COc1cccc(Nc2ccnc3[nH]c4ccccc4c23)c1
- IC50 [3]: Not Active

SMILES: COc1cc(Nc2ccnc3[nH]c4ccccc4c23)ccc1Br
- pIC50 [3]: 8.36

SMILES: CCOc1cc(Nc2ccnc3[nH]c4ccccc4c23)ccc1Br
- pIC50 [3]: 6.81

SMILES: FC(F)(F)c1cccc(Nc2ccnc3[nH]c4ccccc4c23)c1
- pIC50 [3]: 7.23

SMILES: Clc1cccc(Nc2ccnc3[nH]c4ccccc4c23)c1
- pIC50 [3]: 8.32
